Our source for the Ki and inhibition values is ChEMBL document CHEMBL4411328, “Synthesis and Structural/Functional Characterization of Selective M14 Metallocarboxypeptidase Inhibitors Based on Phosphinic Pseudopeptide Scaffold: Implications on the Design of Specific Optical Probes” (J Med Chem, 2019).

Structures are written as SMILES. Calls of active or inactive are those of the source. The rule behind the calls is not given here.

One assay deals with T1, Carboxypeptidase A1 (Homo sapiens, UniProt P15085).
T1 sequence (P15085 whole entry): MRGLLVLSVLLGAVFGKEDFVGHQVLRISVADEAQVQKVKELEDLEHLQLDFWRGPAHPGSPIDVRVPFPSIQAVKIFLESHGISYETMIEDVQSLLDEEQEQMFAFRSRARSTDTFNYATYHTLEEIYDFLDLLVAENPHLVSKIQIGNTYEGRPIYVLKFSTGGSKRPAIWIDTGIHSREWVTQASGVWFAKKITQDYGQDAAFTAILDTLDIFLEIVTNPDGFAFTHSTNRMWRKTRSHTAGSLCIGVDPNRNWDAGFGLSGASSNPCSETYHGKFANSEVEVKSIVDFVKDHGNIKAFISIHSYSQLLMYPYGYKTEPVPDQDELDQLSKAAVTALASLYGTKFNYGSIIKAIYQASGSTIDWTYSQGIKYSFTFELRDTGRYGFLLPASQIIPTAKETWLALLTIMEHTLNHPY
Kind of assay: Inhibition of human CPA1 using AAFP as substrate preincubated for 45 mins to 2 hrs measured at 30 sec intervals for 15 mins by UV/vis-spectrophotometry. In outline:
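hCPA1 was used at 1.0x10-8 M with AAFP substrate at 1.0x10-4 M, read at 355 nm. Enzyme and inhibitor were preincubated 45 min at 37 °C before substrate was added. Initial velocities were read every 30 sec for 15 min, in triplicate. Apparent Ki came from a fit to the tight-binding equation.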

The target in another assay is T2, Carboxypeptidase A2 (Homo sapiens, UniProt P48052).
T2 sequence (P48052 whole entry): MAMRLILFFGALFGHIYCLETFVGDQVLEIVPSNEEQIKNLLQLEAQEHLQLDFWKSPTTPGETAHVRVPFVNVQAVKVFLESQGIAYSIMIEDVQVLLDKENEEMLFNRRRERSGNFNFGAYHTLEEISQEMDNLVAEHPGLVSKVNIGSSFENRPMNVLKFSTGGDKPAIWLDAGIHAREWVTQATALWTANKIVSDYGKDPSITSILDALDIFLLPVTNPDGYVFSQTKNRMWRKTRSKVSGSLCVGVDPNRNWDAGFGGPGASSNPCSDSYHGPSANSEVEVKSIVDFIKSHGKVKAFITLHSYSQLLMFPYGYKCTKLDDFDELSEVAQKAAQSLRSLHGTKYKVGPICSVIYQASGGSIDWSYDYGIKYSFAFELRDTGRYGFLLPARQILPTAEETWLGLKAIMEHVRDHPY
Kind of assay: Inhibition of human CPA2 using AAFP as substrate preincubated for 45 mins to 2 hrs measured at 30 sec intervals for 15 mins by UV/vis-spectrophotometry. Summed up: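 hCPA2 was used at 3.0x10-8 M with AAFP substrate at 1.0x10-4 M, read at 355 nm, in 20 mM Tris-HCl pH 7.5, 500 mM NaCl, 1% DMSO, 0.05% Brij-35. After a 45 min preincubation at 37 °C, initial rates were followed at 30 sec intervals for 15 min, in triplicate. Kiapp was fitted by the tight-binding equation.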

For a further assay, the target named is T3, Carboxypeptidase A4 (Homo sapiens, UniProt Q9UI42).
T3 sequence (Q9UI42 whole entry): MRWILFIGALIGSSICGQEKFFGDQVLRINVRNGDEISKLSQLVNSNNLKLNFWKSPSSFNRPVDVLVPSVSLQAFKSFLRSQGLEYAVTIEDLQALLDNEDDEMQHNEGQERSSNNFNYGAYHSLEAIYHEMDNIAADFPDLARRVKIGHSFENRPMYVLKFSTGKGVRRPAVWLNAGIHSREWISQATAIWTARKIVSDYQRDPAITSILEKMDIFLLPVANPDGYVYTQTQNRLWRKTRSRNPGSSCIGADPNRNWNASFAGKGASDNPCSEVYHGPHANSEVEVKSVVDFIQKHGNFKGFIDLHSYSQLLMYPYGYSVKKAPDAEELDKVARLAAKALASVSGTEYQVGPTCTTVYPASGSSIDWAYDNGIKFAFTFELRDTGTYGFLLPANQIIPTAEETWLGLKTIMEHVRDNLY
The experiment in a line: Inhibition of human CPA4 using AAFP as substrate preincubated for 45 mins to 2 hrs measured at 30 sec intervals for 15 mins by UV/vis-spectrophotometry. In outline:
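Enzyme was hCPA4 at 4.3x10-8 M, with 1.0x10-4 M AAFP and detection at 355 nm. Inhibitor and enzyme were preincubated 45 min at 37 °C, then initial velocities were taken over 15 min (30 sec reads), in triplicate. Kiapp was obtained from the tight-binding fit.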

In the next assay the target is Carboxypeptidase B (Homo sapiens, UniProt P15086). The experiment in a line: Inhibition of human CPB1 using AAFA as substrate preincubated for 45 mins to 2 hrs measured at 30 sec intervals for 15 mins by UV/vis-spectrophotometry. Summed up: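 hCPB1 was used at 6.0x10-9 M with 1.0x10-4 M AAFA, read at 355 nm. After 45 min preincubation with inhibitor at 37 °C, residual activity at varied inhibitor concentrations was followed for 15 min at 30 sec intervals, in triplicate. Kiapp was fitted with the tight-binding equation.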
Sequence of Carboxypeptidase B (P15086 whole entry): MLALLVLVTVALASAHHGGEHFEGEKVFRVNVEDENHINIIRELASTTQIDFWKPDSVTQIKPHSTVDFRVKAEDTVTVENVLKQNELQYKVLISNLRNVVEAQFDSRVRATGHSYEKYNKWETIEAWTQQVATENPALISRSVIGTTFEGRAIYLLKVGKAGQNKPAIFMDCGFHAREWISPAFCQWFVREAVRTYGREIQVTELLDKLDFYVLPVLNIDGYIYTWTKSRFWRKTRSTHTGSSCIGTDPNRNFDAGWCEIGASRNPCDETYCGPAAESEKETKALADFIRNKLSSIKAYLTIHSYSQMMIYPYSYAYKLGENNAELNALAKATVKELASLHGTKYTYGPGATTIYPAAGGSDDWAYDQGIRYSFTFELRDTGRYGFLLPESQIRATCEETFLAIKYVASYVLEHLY

In assay [1] the target is T4, Carboxypeptidase D (Homo sapiens) (UniProt O75976).
T4 sequence (whole entry): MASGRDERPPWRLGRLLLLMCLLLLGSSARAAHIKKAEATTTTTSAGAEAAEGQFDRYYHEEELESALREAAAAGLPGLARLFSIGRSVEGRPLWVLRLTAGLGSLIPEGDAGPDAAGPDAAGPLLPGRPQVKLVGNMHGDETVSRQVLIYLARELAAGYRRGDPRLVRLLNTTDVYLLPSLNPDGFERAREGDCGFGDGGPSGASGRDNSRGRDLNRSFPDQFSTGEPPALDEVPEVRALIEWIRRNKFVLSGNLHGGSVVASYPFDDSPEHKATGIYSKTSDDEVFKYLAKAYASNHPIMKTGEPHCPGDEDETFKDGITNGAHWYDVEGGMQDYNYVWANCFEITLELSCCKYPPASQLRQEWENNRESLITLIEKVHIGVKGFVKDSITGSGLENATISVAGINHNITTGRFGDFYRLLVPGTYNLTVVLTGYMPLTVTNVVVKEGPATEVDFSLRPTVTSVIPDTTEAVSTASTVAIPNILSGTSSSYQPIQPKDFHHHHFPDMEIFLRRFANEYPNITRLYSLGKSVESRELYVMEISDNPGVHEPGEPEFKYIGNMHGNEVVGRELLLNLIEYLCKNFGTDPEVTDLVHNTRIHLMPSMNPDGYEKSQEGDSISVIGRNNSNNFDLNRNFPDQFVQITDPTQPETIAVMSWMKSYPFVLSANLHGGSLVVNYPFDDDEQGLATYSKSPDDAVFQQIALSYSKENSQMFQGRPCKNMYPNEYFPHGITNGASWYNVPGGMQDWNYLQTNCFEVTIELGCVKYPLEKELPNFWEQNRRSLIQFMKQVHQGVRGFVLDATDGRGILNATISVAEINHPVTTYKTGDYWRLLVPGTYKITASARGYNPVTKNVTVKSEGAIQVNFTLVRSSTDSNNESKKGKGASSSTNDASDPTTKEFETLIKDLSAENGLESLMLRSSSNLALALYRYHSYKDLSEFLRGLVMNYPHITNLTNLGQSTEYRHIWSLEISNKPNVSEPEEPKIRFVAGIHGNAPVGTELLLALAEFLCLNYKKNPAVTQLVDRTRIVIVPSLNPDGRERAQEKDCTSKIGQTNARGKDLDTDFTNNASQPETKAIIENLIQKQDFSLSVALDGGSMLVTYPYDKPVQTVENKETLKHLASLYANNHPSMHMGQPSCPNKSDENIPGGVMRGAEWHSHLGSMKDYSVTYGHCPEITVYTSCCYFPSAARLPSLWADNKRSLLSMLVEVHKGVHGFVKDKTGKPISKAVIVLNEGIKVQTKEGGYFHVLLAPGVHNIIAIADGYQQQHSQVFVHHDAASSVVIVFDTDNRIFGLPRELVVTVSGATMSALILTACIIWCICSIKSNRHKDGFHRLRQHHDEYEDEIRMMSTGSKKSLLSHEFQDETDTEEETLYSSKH
Kind of assay: Inhibition of human CPD at 1 nM to 1 mM using AAFA as substrate preincubated for 45 mins to 2 hrs measured at 30 sec intervals for 15 mins by UV/vis-spectrophotometry. In outline: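 hCPD was used at 2.0x10-8 M with AAFA substrate at 1.0x10-4 M, monitored at 355 nm. Buffer was 20 mM Tris-HCl pH 7.5, 100 mM NaCl, 1% DMSO, 0.05% Brij-35. Preincubation was 45 min at 37 °C. Residual activity at a range of inhibitor concentrations was measured from initial rates (30 sec reads, 15 min), in triplicate. Kiapp came from the tight-binding fit.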

In general, Ki refers to the equilibrium dissociation constant of an inhibitor or competing ligand from its target.

As to `CC(=O)N[C@@H](CC(C)C)C(=O)N[C@@H](Cc1ccccc1)P(=O)(O)C[C@@H](Cc1ccccc1)C(=O)O`, the inhibition constant (Ki) is 0.04 nM at Carboxypeptidase A1, 1 nM at Carboxypeptidase A2, 0.39 nM on Carboxypeptidase A4 and 0.12 nM on Carboxypeptidase B. Moreover, in assay [1], the inhibition result is “inactive”.
